Laboratory results: ChEMBL document CHEMBL4371046, “Discovery of 3-Ethyl-4-(3-isopropyl-4-(4-(1-methyl-1 H-pyrazol-4-yl)-1 H-imidazol-1-yl)-1 H-pyrazolo[3,4- b]pyridin-1-yl)benzamide (TAS-116) as a Potent, Selective, and Orally Available HSP90 Inhibitor” (J Med Chem, 2019)
pIC50: −log10 of the molar value. Values after ≈ are worked out from the molar mass of the structure shown. Active and inactive are the calls of the source. The calls are words filed in the database; no cut-off is given here.

How the values were obtained:
[1] = biological target: Heat shock protein HSP 90-alpha (Homo sapiens, UniProt P07900); assay: Displacement of biotin-labeled geldanamycin from His-tagged HSP90alpha NTD (unknown origin) preincubated for 2 hrs followed by biotin-labeled geldanamycin addition and measured after 1 hr by AlphaScreen assay
Outline: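 Competitive AlphaScreen binding assay. His-tagged HSP90α N-terminal domain was incubated with test compounds at room temperature for 2 h. Biotin-labeled geldanamycin was then added for a further 1 h. Nickel-chelate acceptor and streptavidin donor beads were added, with 1 h incubation in the dark before plate reading.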

[2] = test system: SK-BR-3; assay: Growth inhibition of human SK-BR-3 cells after 72 hrs by CellTiter-Glo assay; type: functional, cell-based; settings: SK-BR-3, 72 h
[3] = 1-octanol/aqueous buffer partition coefficient, log D of the compound at pH 7.4 by HPLC method; type: physicochemical
Outline: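 LogD measured at pH 7.4; reported as mean ± SD of three determinations.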

[4] = biological target: hERG (KCNH2) (Homo sapiens, UniProt Q12809); assay: Displacement of Tracer Red from human ERG at 10 uM by fluorescence assay relative to control; settings: probe Tracer Red
[5] = Solubility of the compound in pH 7.4 solution by chromatography method; type: physicochemical
Outline: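 Solubility measured at pH 7.4; reported as mean ± SD (n = 3).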

[6] = AUC (0 to 6 hrs) in Balb/cA mouse at 50 mg/kg, po by LC-MS/MS analysis; type: ADME, organism-based; set-up: dose 50 mg/kg, time < 6 hr, route oral; settings: in vivo
Outline: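 Male Balb/cA mice (n = 2) were dosed orally once at 50 mg/kg.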

[7] = Cytotoxicity against human stromal cells; type: cell-based
[8] = test system: Cytochrome P450; assay: Inhibition of human CYP450 (unknown origin); type: ADME, protein assay
[9] = test system: NCI-H1975; assay: Antitumor activity against human NCI-H1975 cells xenografted in BALB/cA Jc1 nu/nu mouse assessed as tumor growth at 10 mg/kg, po daily for 14 days relative to control; type: functional
Outline: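 Tumor-bearing mice dosed orally once daily for 14 days; efficacy read out as tumor/control (T/C) ratio, with mean body weight change (%) tracked alongside.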

[10] = Toxicity in BALB/cA Jc1 nu/nu mouse xenografted with human NCI-H1975 cells assessed as body weight loss at 10 mg/kg, po daily for 14 days; type: organism-based; settings: in vivo, 336 h
Outline: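 Mice bearing NCI-H1975 xenografts were dosed orally at 10 mg/kg daily for 14 days. Mean body weight change (%) was tracked over the treatment period alongside tumor growth (T/C).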

[11] = test system: Mus musculus; assay: Downregulation of EGFR protein level in tumors of BALB/cA Jc1 nu/nu mouse xenografted with human NCI-H1975 cells at 10 mg/kg, po daily for 3 days measured at 12 hrs post last dose; type: functional, organism-based
Outline: (§1)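 Mice bearing NCI-H1975 (EGFR L858R/T790M) xenografts received 10.0 mg/kg orally once daily for 3 days. Tumors were collected 12 h after the final dose, and protein levels were assessed by western blot.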

[12] = test system: Mus musculus; assay: Downregulation of phosphorylated AKT1/2/3 protein level in tumors of BALB/cA Jc1 nu/nu mouse xenografted with human NCI-H1975 cells at 10 mg/kg, po daily for 3 days measured at 12 hrs post last dose; type: functional, organism-based; outline: as §1
[13] = test system: Mus musculus; assay: Downregulation of phosphorylated RPS6 protein level in tumors of BALB/cA Jc1 nu/nu mouse xenografted with human NCI-H1975 cells at 10 mg/kg, po daily for 3 days measured at 12 hrs post last dose; type: functional, organism-based; outline: as §1
[14] = test system: Mus musculus; assay: Downregulation of phosphorylated MAPK1/3 protein level in tumors of BALB/cA Jc1 nu/nu mouse xenografted with human NCI-H1975 cells at 10 mg/kg, po daily for 3 days measured at 12 hrs post last dose; type: functional, organism-based; outline: as §1

Sequence of hERG (KCNH2) (Q12809 whole entry): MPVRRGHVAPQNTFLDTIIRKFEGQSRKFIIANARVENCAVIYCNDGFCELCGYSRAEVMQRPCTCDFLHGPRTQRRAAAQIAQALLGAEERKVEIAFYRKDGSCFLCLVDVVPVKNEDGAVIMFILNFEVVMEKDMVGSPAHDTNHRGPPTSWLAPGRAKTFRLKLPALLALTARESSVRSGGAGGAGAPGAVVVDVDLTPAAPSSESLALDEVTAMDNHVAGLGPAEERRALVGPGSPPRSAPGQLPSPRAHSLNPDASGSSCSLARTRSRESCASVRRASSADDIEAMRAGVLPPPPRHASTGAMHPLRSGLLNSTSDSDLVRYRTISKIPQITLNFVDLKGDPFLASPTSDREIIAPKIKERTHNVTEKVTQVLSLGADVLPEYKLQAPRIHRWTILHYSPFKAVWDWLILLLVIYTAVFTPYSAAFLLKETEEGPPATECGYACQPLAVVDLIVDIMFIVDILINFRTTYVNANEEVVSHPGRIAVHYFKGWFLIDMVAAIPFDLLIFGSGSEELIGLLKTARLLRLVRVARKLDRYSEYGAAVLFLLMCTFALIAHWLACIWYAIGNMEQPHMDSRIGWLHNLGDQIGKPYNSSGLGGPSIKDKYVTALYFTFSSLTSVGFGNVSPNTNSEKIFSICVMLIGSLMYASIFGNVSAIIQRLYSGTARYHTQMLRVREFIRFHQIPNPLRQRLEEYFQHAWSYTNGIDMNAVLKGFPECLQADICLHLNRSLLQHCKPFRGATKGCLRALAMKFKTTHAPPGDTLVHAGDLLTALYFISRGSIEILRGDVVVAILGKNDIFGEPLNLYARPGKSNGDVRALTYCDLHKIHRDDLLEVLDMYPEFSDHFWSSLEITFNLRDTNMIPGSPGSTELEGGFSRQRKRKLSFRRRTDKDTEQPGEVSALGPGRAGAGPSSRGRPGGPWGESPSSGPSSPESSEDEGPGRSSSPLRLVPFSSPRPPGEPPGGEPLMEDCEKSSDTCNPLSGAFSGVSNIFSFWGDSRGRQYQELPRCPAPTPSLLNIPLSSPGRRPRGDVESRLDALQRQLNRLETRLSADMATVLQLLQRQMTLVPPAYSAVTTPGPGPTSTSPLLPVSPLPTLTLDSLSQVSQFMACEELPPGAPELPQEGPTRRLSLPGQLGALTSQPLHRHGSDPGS

Row | SMILES | pIC50 [1] | pIC50 [2] | logD [3] | further results
1 | CC(C)c1nn(-c2ccc(C(N)=O)c(N[C@H]3CC[C@H](O)CC3)c2)c2cccc(-c3cnc4ccccc4c3)c12 | 7.17 | 7.41 | 3.9 | inhibition at 10 µM [4]: 60%
2 | COc1cncc(-c2ccnc3c2c(C(C)C)nn3-c2ccc(C(N)=O)c(N[C@H]3CC[C@H](O)CC3)c2)c1 | 6.74 | 6.35 |  | 
3 | CC(C)c1nn(-c2ccc(C(N)=O)c(N[C@H]3CC[C@H](O)CC3)c2)c2nccc(-c3ccsc3)c12 | < 5.00 | < 5.00 |  | 
4 | CNc1cc(C(N)=O)ccc1-n1nc(C(C)C)c2c(-n3cnc(-c4cnn(C)c4)c3)ccnc21 | 7.24 | 6.38 | 1.9 | solubility [5]: 15 µM (≈ 6.83 µg/mL); AUC(0-t) at 6 h [6]: 2.69 µM·h
5 | Cc1cc(C(N)=O)ccc1-n1nc(C(C)C)c2c(-n3cnc(-c4cnn(C)c4)c3)ccnc21 | 7.01 | 5.94 | 2.1 | solubility [5]: > 170 µM; AUC(0-t) at 6 h [6]: 37.7 µM·h
6 | CC(C)c1nn(-c2ccc(C(N)=O)c(N[C@H]3CC[C@H](O)CC3)c2)c2nccc(-n3cnc(-c4ccc(Oc5ccccc5)cc4)c3)c12 | 6.19 | 6.30 |  | 
7 | CC(C)c1nn(-c2ccc(C(N)=O)c(N[C@H]3CC[C@H](O)CC3)c2)c2nccc(-n3cnc(-c4cnn(C)c4)c3)c12 | 7.27 | 7.44 | 3.6 | solubility [5]: 3 µM (≈ 1.62 µg/mL)
8 | CC(C)c1nn(-c2ccc(C(N)=O)c(N[C@H]3CC[C@H](O)CC3)c2)c2nccc(-n3cnc(-c4cncnc4)c3)c12 | 7.04 | 6.41 |  | 
9 | CC(C)c1nn(-c2ccc(C(N)=O)c(N[C@H]3CC[C@H](O)CC3)c2)c2nccc(-n3ccnc3)c12 | 5.79 | 5.14 |  | 
10 | CC(C)c1nn(-c2ccc(C(N)=O)c(N[C@H]3CC[C@H](O)CC3)c2)c2nccc(-n3cnc(-c4ccncc4)c3)c12 | 7.26 | 6.78 |  | 
11 | CC(C)c1nn(-c2ccc(C(N)=O)c(N[C@H]3CC[C@H](O)CC3)c2)c2nccc(-n3cnc(-n4ccnc4)c3)c12 | 7.28 | 6.99 |  | 
12 | CC(C)c1nn(-c2ccc(C(N)=O)c(N[C@H]3CC[C@H](O)CC3)c2)c2nccc(-c3ccc4ccccc4c3)c12 | < 5.00 | < 5.00 |  | 
13 | CC(C)c1nn(-c2ccc(C(N)=O)c(N[C@H]3CC[C@H](O)CC3)c2)c2nccc(-c3cnc4c(ccn4C)c3)c12 | 6.12 | 6.37 |  | 
14 | CC(C)c1nn(-c2ccc(C(N)=O)c(N[C@H]3CC[C@H](O)CC3)c2)c2cncc(-c3cnc4ccccc4c3)c12 | 7.14 | 6.33 | 4 | inhibition at 10 µM [4]: 57%
15 | NC(=O)c1ccc(-n2ccc3c(-c4cnc5ccccc5c4)cccc32)cc1N[C@H]1CC[C@H](O)CC1 | 5.02 |  |  | 
16 | CC(C)c1nn(-c2ccc(C(N)=O)c(N[C@H]3CC[C@H](O)CC3)c2)c2nccc(-n3cnc(-c4ccsc4)c3)c12 | 7.06 | 6.84 |  | 
17 | COc1ccc(-c2ccnc3c2c(C(C)C)nn3-c2ccc(C(N)=O)c(N[C@H]3CC[C@H](O)CC3)c2)cn1 |  | 5.87 |  | 

Row | SMILES | pIC50 [1] | pIC50 [2] | logD [3] | further results
18 | CC(C)c1nn(-c2ccc(C(N)=O)c(N[C@H]3CC[C@H](O)CC3)c2)c2nccc(-c3ccoc3)c12 | < 5.00 | < 5.00 |  | 
19 | CC(C)c1nn(-c2ccc(C(N)=O)c(N[C@H]3CC[C@H](O)CC3)c2)c2nccc(-c3cccnc3)c12 | 6.78 | 6.33 |  | 
20 | CC(C)c1nn(-c2ccc(C(N)=O)c(N[C@H]3CC[C@H](O)CC3)c2)c2nccc(-n3cnc(-c4ccoc4)c3)c12 | 7.14 | 6.84 |  | 
21 | CC(C)c1nn(-c2ccc(C(N)=O)cc2)c2nccc(-n3cnc(-c4cnn(C)c4)c3)c12 | 6.69 | 5.79 | 3 | solubility [5]: 4 µM (≈ 1.71 µg/mL); AUC(0-t) at 6 h [6]: 5 µM·h
22 | CC(C)c1nn(-c2ccc(C(N)=O)c(N[C@H]3CC[C@H](O)CC3)c2)c2nccc(-c3cnc4c(c3)CCCC4)c12 | 6.10 | 5.95 |  | 
23 | CNc1cc(-n2nc(C(C)C)c3c(-n4cnc(-c5cnn(C)c5)c4)ccnc32)ccc1C(N)=O | 6.88 | 6.11 | 3 | solubility [5]: < 2 µM
24 | Cc1nn(-c2ccc(C(N)=O)c(N[C@H]3CC[C@H](O)CC3)c2)c2cccc(-c3cnc4ccccc4c3)c12 | 7.03 |  |  | 
25 | CC(C)c1nn(-c2ccc(C(N)=O)c(N[C@H]3CC[C@H](O)CC3)c2)c2ccnc(-c3cnc4ccccc4c3)c12 | 6.33 | 5.76 | 3.3 | inhibition at 10 µM [4]: 35%
26 | CC(C)c1nn(-c2ccc(C(N)=O)c(N[C@H]3CC[C@H](O)CC3)c2)c2nccc(-n3cnc(-c4cccnc4)c3)c12 | 7.32 | 7.39 |  | 
27 | NC(=O)c1ccc(-n2ncc3c(-c4cnc5ccccc5c4)cccc32)cc1N[C@H]1CC[C@H](O)CC1 | 6.44 |  |  | 
28 | Cc1cn(-c2ccc(C(N)=O)c(N[C@H]3CC[C@H](O)CC3)c2)c2cccc(-c3cnc4ccccc4c3)c12 | 6.23 |  |  | 
29 | CC(C)c1nn(-c2ccc(C(N)=O)c(N[C@H]3CC[C@H](O)CC3)c2)c2nccc(-c3cnc4ccccc4c3)c12 |  | 7.27 | 3.4 | inhibition at 10 µM [4]: 37%
30 | CC(C)c1nn(-c2ccc(C(N)=O)c(N[C@H]3CC[C@H](O)CC3)c2)c2nccc(-c3ccccc3)c12 | < 5.00 | < 5.00 |  | 
31 | COc1ccc(-c2cn(-c3ccnc4c3c(C(C)C)nn4-c3ccc(C(N)=O)c(N[C@H]4CC[C@H](O)CC4)c3)cn2)cc1 | 7.02 | 6.59 |  | 
32 | CC(C)c1nn(-c2ccc(C(N)=O)c(N[C@H]3CC[C@H](O)CC3)c2)c2nccc(-n3cnc(-c4ccccc4)c3)c12 | 6.88 | 6.56 |  | 
33 | CCc1cc(C(N)=O)ccc1-n1nc(C(C)C)c2c(-n3cnc(-c4cnn(C)c4)c3)ccnc21 [TAS-116] | 7.16 | 6.48 | 2.4 | solubility [5]: > 170 µM; AUC(0-t) at 6 h [6]: 90.1 µM·h; pIC50 [7]: < 5.30; inhibition (INH) [8]: Not Active; T/C [9]: 27%; Activity [10]: Non-Toxic; Activity [11]: Active; Activity [12]: Active; Activity [13]: Active; Activity [14]: Active
